Rows were chosen to be rich in hits. Some 1.4% of all compounds tested hit in one or more screens of this group.
OPRM1-OPRD1 inv = inverse agonists of MOR-DOR heterodimerization, primary screen, cell-based, luminescence. Mu-type opioid receptor (Homo sapiens) + Delta-type opioid receptor (Homo sapiens), …. AID 504357, 2011. cell-based MOR-DOR heterodimer luminescence, inverse agonism. 0.21% of 340,000 active. inhibition, % at 9.3 µM; in the data active = inhibition above about 22%, passing the limit was not always enough;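 also: 0% = cells with DMSO and 100% = wells without cells with DMSO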
Lipid droplet = inhibitors of hepatocyte lipid droplet formation, primary screen, imaging, high-throughput imaging, BODIPY stain | AID 1656, 2009 | AML12 mouse hepatocytes, oleate lipid droplets | 0.4% of 240,000 active | inhibition, % at 6.5 µM;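 active = lipid droplet intensity inhibited by at least 50%, with more than 500 cells counted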
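Test system: AML12 mouse liver cells; schedule: overnight exposure; technique: high-content imaging of BODIPY-stained droplets and DAPI nuclei; read-out: % inhibition of corrected integrated BODIPY droplet signal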
HTR5A ag = HTR5A agonists in luminescence cell assay, primary screen, counter-screen for OPRM1-OPRD1 heterodimer agonist project, full-deck HTS; 0.61% of 340,000 active; 5-hydroxytryptamine receptor 5A (Homo sapiens), P47898; cell-based; activation, % at 9.3 µM; in the data active = activation mostly above about 9.5%, no sharp cut-off; inactive = mostly below about 7.6%;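 also: 0% = cells with vehicle only and 100% = reference agonist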
Target sequence (P47898 whole entry, looked up): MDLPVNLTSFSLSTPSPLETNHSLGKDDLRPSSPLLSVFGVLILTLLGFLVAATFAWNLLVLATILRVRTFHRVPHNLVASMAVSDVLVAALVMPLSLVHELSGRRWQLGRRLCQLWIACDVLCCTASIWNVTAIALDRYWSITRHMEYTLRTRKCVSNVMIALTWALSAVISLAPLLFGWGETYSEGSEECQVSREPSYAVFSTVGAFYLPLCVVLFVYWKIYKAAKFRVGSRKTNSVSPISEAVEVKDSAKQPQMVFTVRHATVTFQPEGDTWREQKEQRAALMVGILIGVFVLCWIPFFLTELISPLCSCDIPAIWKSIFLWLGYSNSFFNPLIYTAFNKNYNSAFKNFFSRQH
HTR5A inv ag = HTR5A inverse agonists in luminescence cell assay, primary screen, counter-screen for OPRM1-OPRD1 heterodimer inverse agonist project, full-deck HTS; inhibition, % at 9.3 µM; HTR5A cell line, inverse agonism; 0.083% of 340,000 active; AID 504634, 2011; in the data active = inhibition mostly above about 23%, no sharp cut-off; inactive = mostly below about 18%;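 also: 0% = cells with DMSO and 100% = no-cell wells with DMSO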
OPRM1-OPRD1 ag = agonists of OPRM1-OPRD1 heterodimerization, primary screen, cell-based, luminescence; 0.3% of 340,000 active; cells; AID 504326, 2011; Mu-type opioid receptor (Homo sapiens) + Delta-type opioid receptor (Homo sapiens), …; activation, % at 9.3 µM; in the data active = activation above about 18%;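 also: 0% = vehicle-treated cells and 100% = reference agonist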
Hep lipid conf = hepatocyte lipid droplet accumulation inhibitors, confirmation, imaging, AML12 mouse hepatocytes, single concentration, high-content; 65% of 870 active; inhibition, % at 5.2 µM; shares compounds with Lipid droplet; BODIPY lipid droplet imaging; droplets induced with 100 µM oleic acid;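 active = inhibition of lipid droplet metric at least 50%, with more than 300 cells in each of four replicates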;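 also: plate controls were DMSO with oleic acid for no effect and 5 µM Triacsin-C for full effect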
AML12 cytotox = AML12 hepatocyte cytotoxicity, counter-screen for hepatic lipid droplet formation project, imaging, DAPI nuclear morphology imaging; shares compounds with Lipid droplet; 3% of 870 active; AML12 mouse hepatocytes; hits give high values; cells fed 100 µM oleate overnight; z-score at 5 µM; AID 463200, 2010; in the data active = z-score above about 6.3;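 also: compound exposure lasted overnight at 37 °C before fixation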
AML12 tox conf = AML12 hepatocyte cytotoxicity, confirmation, cytotoxicity control for hepatic lipid droplet formation project, cell-based, single concentration | AML12 mouse hepatocyte viability, ATP luminescence; cells loaded with 100 µM oleic acid | cytotoxicity, % at 50 µM | shares compounds with Lipid droplet | 530 tested, under 10 active;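 active = cytotoxicity above 50% in each of four replicates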;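 also: compound exposure lasted overnight at 37 °C before the ATP read; 0% = DMSO-treated cells and 100% = wells with no cells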
Active calls of the source: *; . = no result given.

SMILES	OPRM1-OPRD1 inv	Lipid droplet	HTR5A ag	HTR5A inv ag	OPRM1-OPRD1 ag	Hep lipid conf	AML12 cytotox	AML12 tox conf
CCCn1c(O)c(C=Nc2ccccc2)sc1=S	-45	-2	0	1	9	.	.	.
CCc1cc2c(=O)c(-c3nc4ccccc4n3C)c(C)oc2c(CN2CCOCC2)c1O	4	50*	-6	-14	-1	88*	-0.82	3
C(=N/n1c2ccccc2c2ccccc21)/c1ccco1	6	-1	3	-9	-1	.	.	.
CCOC(=O)c1nnn2c1nc(Nc1cccc(C(F)(F)F)c1)c1ccccc12	.	-10	.	.	.	.	.	.
CCOC(=O)c1sc(NC(=O)c2ccc(S(=O)(=O)N(CC)CC)cc2)nc1C	6	3	-1	-7	-1	.	.	.
CCOC(=O)c1c(-c2ccc(C)cc2)csc1NC(=S)NC(=O)c1ccccc1	3	-29	1	21	-1	.	.	.
CC1(C)Nc2ccccc2C(=O)N1c1ccc(Br)cc1	-1	.	-1	-14	0	.	.	.
CCOc1ccc(CCNC(=O)CCC(=O)N2CCSc3ccccc32)cc1OCC	3	91*	-1	2	-1	110*	-0.67	18
CCc1cc2c(=O)c(-c3nc4ccccc4n3C)c(C)oc2c(CN2CCN(C)CC2)c1O	.	-10	.	.	.	.	.	.
CCN1C[C@@H]2[C@@H]3C(=O)N(Cc4ccccc4)C(=O)[C@@H]3[C@](Cc3ccccc3)(C1=O)N2C(=O)c1ccc(Br)cc1	8	.	-3	6	-1	.	.	.
CCCOc1ccc(C(=O)Nc2nc(C)c(Cc3ccc4c(c3)OCO4)s2)cc1	-53	41	5	-13	8	.	.	.
CC1(C)Oc2ccc3ccc(=O)oc3c2/C(=C/Nc2ccc(O)cc2)C1=O	-75	56*	2	5	15	94*	-0.42	-12
CCOc1ccc2nc(-c3ccccc3)nc(SCC(=O)Nc3ncc(C)s3)c2c1	0	101*	1	7	0	107*	0.12	7
N#CC(c1ccc(Cl)cc1)c1ccc2c(C(F)(F)F)cc(C(F)(F)F)nc2n1 (stereo not given)	-14	59*	3	7	2	-68	6.2*	.
CCN(CC)c1ccc(NC(=O)CN2CCN(S(=O)(=O)c3cc(Cl)ccc3OC)CC2)cc1	-8	60*	3	-12	1	63*	0.61	12
Cc1ccc(N2C(=O)c3ccccc3NC2(C(=O)O)c2ccccc2)cc1Cl (stereo not given)	2	50*	0	1	0	60	1.4	31
COc1ccccc1/C=C/C(=O)NCC(=O)N/N=C/c1cc(Br)ccc1OC	1	73*	0	7	0	106*	-1.1	18
CCc1ccccc1NC(=O)C1=CC(c2cccs2)=NS(=O)(=O)N1C	18	72*	-3	0	-3	105*	-0.14	18
CC1CCN(CCCn2c(=S)[nH]c3c(sc4ccccc43)c2=O)CC1	12	3	-1	4	-2	.	.	.
CCOc1cc2[nH]c(=O)n(CCCC(=O)N(C)Cc3ccccc3)c(=O)c2cc1OCC	15	70*	3	-8	-3	107*	-0.48	10
Cc1ccc(S(=O)(=O)Nc2ccccc2-c2ccccc2NS(=O)(=O)c2ccc(C)cc2)cc1	9	.	5	-11	-2	.	.	.
c1ccc(-c2nc(N3CCOCC3)cc(N3CCOCC3)n2)cc1	-3	67*	3	10	0	92*	-0.2	25
COc1ccccc1NC(=O)N1CCCC1C(=O)Nc1ccc2c(c1)OCO2 (stereo not given)	20	71*	7	-11	-3	71*	0.22	7
O=C(CSCC(=O)N1CCCCC1)Nc1nc(-c2cccs2)cs1	5	.	14	-43	-1	.	.	.
CCOC(=O)C1(Cc2cccc(F)c2)CCN(Cc2cnn(CC)c2C)CC1	.	-13	.	.	.	.	.	.
SMILES	OPRM1-OPRD1 inv	Lipid droplet	HTR5A ag	HTR5A inv ag	OPRM1-OPRD1 ag	Hep lipid conf	AML12 cytotox	AML12 tox conf
O=C(CCNC(=O)C1CCN(S(=O)(=O)c2ccccc2)CC1)NCc1ccc(Cl)cc1Cl	9	56*	-2	6	-2	75*	-0.4	12
O=C(Cn1nc(-c2cccc(Cl)c2)ccc1=O)Nc1ccc(C(=O)NC2CC2)cc1	8	52*	3	-8	-2	87*	0.0057	13
Cc1cccc(NC(=O)Cn2cc(C(=O)C3CC3)c3ccccc32)c1	-3	51*	-1	4	1	93*	-0.11	20
Nc1nc(-c2ccc(Cl)cc2)c(N=Nc2ccc(S(=O)(=O)N3CCOCC3)cc2)s1	9	65*	6	-15	-2	33	0.73	.
Cc1cc(C)c(S(=O)(=O)N2CCOC2CNC(=O)C(=O)NCCc2c[nH]c3ccccc23)c(C)c1 (stereo not given)	6	76*	7	-102	-1	77*	-1	10
CCn1c(N)nc2c1c(=O)n(C)c(=O)n2C	4	7	14	-40	-1	.	.	.
Cc1nc(NC(=O)c2ccc(OCC(C)C)cc2)sc1Cc1ccc2c(c1)OCO2	-10	63*	0	13	2	98*	-0.18	6
CCOc1ccccc1NC(=O)CSc1nnc(Cn2c(=O)sc3ccccc32)n1C	6	53*	6	-16	-1	41	-0.27	.
CC1CCCCN1Cc1c(O)ccc2c(=O)c(-c3ccccc3)coc12 (stereo not given)	12	87*	1	-3	-2	-35	1	.
C=C(C)c1cccc(C(C)(C)NC(=O)Nc2ccccc2OCC)c1	12	52*	3	-19	-2	53	0.035	.
N#CC(C#N)=c1ccc2c(c1)N1C(c3ccccc3)=CC(c3ccccc3)C3CCCCC31N=2 (stereo not given)	-10	65*	1	22	2	50	-1.1	.
Cc1[nH]n(-c2ccccc2)c(=O)c1N=Nc1cccc([N+](=O)[O-])c1	2	.	-3	10	0	.	.	.

Screening results: PubChem BioAssay, several laboratories
